{
  "source": "ChEMBL document CHEMBL4425094",
  "about": "“Novel Benzo[a]quinolizidine Analogs Induce Cancer Cell Death through Paraptosis and Apoptosis” (J Med Chem, 2016)",
  "key": {"PC-3 [1]": {"tested_on": "PC-3", "experiment": "Induction of fusion of autophagosomes with lysosomes in human PC3 cells transfected with mRFP-GFP-LC3 at 1 uM after 8 hrs by fluorescence microscopic analysis", "type": "functional, cell-based", "summary_of_the_method": "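PC3 cells transfected with an mRFP-GFP-LC3 reporter plasmid, then treated 8 h with 1 μM test agent or 0.5 μM rapamycin (autophagy inducer). Imaged by confocal fluorescence microscopy: yellow puncta (overlapping red/green) scored as autophagosomes, red-only puncta as autolysosomes, since GFP is quenched in acidic lysosomes.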"}, "PC-3 [2]": {"tested_on": "PC-3", "experiment": "Induction of cytoplasmic vacuolation in human PC3 cells assessed as formation of small vacuoles at 1 uM after 4 hrs by phase-contrast microscopic analysis", "type": "functional, cell-based", "summary_of_the_method": "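PC3 cells in RPMI 1640 with 10% FBS at 37 °C, 5% CO2, treated with 1 μM agent for 0−24 h; DMSO vehicle control. Vacuole appearance, size and number followed over time by phase-contrast microscopy at constant magnification.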"}, "PC-3M [3]": {"tested_on": "PC-3M", "experiment": "Antiproliferation activity against human PC3M-lluc-C6 cells xenografted in athymic Balb/c mouse assessed as decrease in cell viability at 15 mg/kg, ip administered every 2 days for 18 days by Ki-67 staining based microscopic analysis", "type": "functional, organism-based", "summary_of_the_method": "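Male BALB/c-nu mice, 6 weeks old, each given 5 × 10^6 PC3M-luc-C6 cells subcutaneously in the right anterior flank. At ~0.1 cm3 tumor, groups of n = 5 received 15 mg/kg i.p. every 2 days. Docetaxel 15 mg/kg was the positive control. Tumor tissue stained with H&E or anti-Ki67 (1:500) overnight at 4 °C, HRP/DAB, hematoxylin counterstain, examined by microscopy.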"}, "HeLa": {"tested_on": "HeLa", "experiment": "Cytotoxicity against human HeLa cells assessed as cell growth inhibition after 24 hrs by MTT assay", "type": "functional, cell-based", "summary_of_the_method": "(§1)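 Cells seeded 24 h in RPMI 1640 + 10% FBS. RWPE-1 was kept in K-SFM with bovine pituitary extract and EGF. Cells then exposed to compounds for 24 h at 37 °C, 5% CO2, with DMSO vehicle and docetaxel as positive control. MTT added for 4 h, absorbance read at 570 nm. Triplicate runs, IC50 reported as mean of three experiments.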"}, "MDA-MB-231": {"tested_on": "MDA-MB-231", "experiment": "Cytotoxicity against human MDA-MB-231 cells assessed as cell growth inhibition after 24 hrs by MTT assay", "type": "functional, cell-based", "conditions": "MDA-MB-231, 24 h", "summary_of_the_method": "as §1"}, "PC-3 [4]": {"tested_on": "PC-3", "experiment": "Induction of autophagy in human PC3 cells assessed as vacuole formation at 1 uM after 24 hrs in presence of […] inhibitor E-64d by phase-contrast microscopic analysis", "type": "functional, cell-based", "summary_of_the_method": "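PC3 cells were pretreated with the autophagy inhibitor (3-MA or E64d), then exposed to 1 μM test agent for 24 h. Morphology was imaged by phase-contrast microscopy, and viability was read by MTT at 570 nm. Comparison was against agent-only cells.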"}, "PC-3M [5]": {"tested_on": "PC-3M", "experiment": "Induction of immature autophagy i in human PC3M-lluc-C6 cells xenografted in athymic Balb/c mouse assessed as increase in LC3 protein levels at 15 mg/kg, ip administered every 2 days for 18 days by Western blot and immunohistochemical staining method", "type": "functional, organism-based", "summary_of_the_method": "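Male athymic BALB/c-nu mice (6 weeks) carried subcutaneous right-flank PC3M-luc-C6 xenografts (5 × 10^6 cells). At ~0.1 cm3 they were grouped (n = 5) and given 15 mg/kg i.p. suspension every 2 days; placebo and docetaxel 15 mg/kg were controls. Tumors were analyzed by Western blot and by immunohistochemistry (anti-LC3 1:800, anti-p62 1:500, overnight 4 °C, HRP/DAB, hematoxylin counterstain).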"}, "PC-3 [6]": {"tested_on": "PC-3", "experiment": "Induction of apoptosis in human PC3 cells assessed as early apoptotic cells at 0.5 uM after 24 hrs by Annexin V-FITC/propidium iodide based flow cytometric analysis (reference value: 2.3 %)", "type": "functional", "summary_of_the_method": "(§2)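 PC3 cells exposed to 0.5, 1 or 2 μM for 24 h, then stained with Annexin V-FITC and PI and analyzed by FACSCalibur flow cytometry. Populations assigned as necrotic (Annexin V−/PI+), late apoptotic (double positive), normal (Annexin V−/PI−) and early apoptotic (Annexin V+/PI−). DMSO vehicle control.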"}, "PC-3 [7]": {"tested_on": "PC-3", "experiment": "Induction of apoptosis in human PC3 cells assessed as necrotic cells at 0.5 uM after 24 hrs by Annexin V-FITC/propidium iodide based flow cytometric analysis (reference value: 1.1 %)", "type": "functional", "summary_of_the_method": "as §2"}, "DU-145": {"tested_on": "DU-145", "experiment": "Cytotoxicity against human DU145 cells assessed as cell growth inhibition after 24 hrs by MTT assay", "type": "functional, cell-based", "conditions": "DU-145, 24 h", "summary_of_the_method": "as §1"}, "[8]": {"biological_target": "T1, Eukaryotic translation initiation factor 2-alpha kinase 3 (Homo sapiens) (UniProt Q9NZJ5)", "T1 sequence (whole entry)": "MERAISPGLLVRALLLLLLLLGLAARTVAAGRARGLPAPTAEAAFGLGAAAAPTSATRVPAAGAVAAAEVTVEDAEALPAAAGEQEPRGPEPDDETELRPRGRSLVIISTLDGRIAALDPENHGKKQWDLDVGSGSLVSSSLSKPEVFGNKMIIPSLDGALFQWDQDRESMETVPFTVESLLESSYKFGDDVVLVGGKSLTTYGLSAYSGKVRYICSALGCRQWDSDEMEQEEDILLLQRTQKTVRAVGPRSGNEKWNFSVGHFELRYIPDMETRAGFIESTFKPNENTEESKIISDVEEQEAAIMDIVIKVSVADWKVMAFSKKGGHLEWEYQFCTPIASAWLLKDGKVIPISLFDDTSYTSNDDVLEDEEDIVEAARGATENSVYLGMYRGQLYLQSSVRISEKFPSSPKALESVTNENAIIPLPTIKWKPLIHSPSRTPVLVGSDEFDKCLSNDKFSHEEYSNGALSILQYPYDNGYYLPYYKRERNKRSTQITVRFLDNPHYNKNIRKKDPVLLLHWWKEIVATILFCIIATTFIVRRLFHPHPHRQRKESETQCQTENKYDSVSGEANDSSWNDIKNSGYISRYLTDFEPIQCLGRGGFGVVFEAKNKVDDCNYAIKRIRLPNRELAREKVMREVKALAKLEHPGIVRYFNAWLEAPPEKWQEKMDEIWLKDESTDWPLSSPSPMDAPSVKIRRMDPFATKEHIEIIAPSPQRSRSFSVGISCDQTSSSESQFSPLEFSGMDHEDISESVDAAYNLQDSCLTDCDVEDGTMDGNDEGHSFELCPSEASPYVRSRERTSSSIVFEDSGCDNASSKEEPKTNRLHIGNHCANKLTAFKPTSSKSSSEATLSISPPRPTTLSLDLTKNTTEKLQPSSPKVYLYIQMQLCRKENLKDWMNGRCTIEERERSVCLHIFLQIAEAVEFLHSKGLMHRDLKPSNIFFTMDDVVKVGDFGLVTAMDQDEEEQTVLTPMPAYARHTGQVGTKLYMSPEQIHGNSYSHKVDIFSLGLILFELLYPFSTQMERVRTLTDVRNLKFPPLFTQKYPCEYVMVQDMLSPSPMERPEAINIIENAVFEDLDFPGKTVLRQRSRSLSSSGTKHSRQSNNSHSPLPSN", "experiment": "Activation of PERK phosphorylation in human PC3 cells after 24 hrs by Western blot analysis", "type": "cell-based", "summary_of_the_method": "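PC3 cells in RPMI 1640 with 10% FBS, treated with compound for timed intervals. DMSO vehicle control. Lysis in RIPA buffer, 40 μg protein per lane on SDS-PAGE, transfer to nitrocellulose. Primary antibodies overnight at 4 °C, HRP-secondary 45 min, ECL detection. GAPDH or β-actin used as loading control.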"}},
  "note": "Calls of active or inactive are those of the source. The rule behind the calls is not given here.",
  "data": [
    {"smiles": "Cc1cc(C)cc(COc2cc3c(cc2OCc2cc(C)cc(C)c2)[C@@H]2C[C@H](O)C[C@@H](C)N2CC3)c1", "note": "(racemic)", "values": [
      {"measurement": "Activity", "setting": "PC-3 [1]", "result": "inactive"},
      {"measurement": "Activity", "setting": "PC-3 [2]", "result": "Active"},
      {"measurement": "inhibition", "setting": "PC-3M [3]", "result": "Active"},
      {"measurement": "IC50", "setting": "HeLa", "result": 1.65, "unit": "µM"},
      {"measurement": "IC50", "setting": "MDA-MB-231", "result": 0.82, "unit": "µM"},
      {"measurement": "Activity", "setting": "PC-3 [4]", "result": "Active"},
      {"measurement": "Activity", "setting": "PC-3M [5]", "result": "Active"},
      {"measurement": "Activity", "setting": "PC-3 [6]", "result": 2.5, "unit": "%"},
      {"measurement": "Activity", "setting": "PC-3 [7]", "result": 1, "unit": "%"},
      {"measurement": "IC50", "setting": "DU-145", "result": 1.96, "unit": "µM"},
      {"measurement": "Activity", "setting": "[8]", "result": "Active"}
    ]}
  ]
}
